ChEMBL document CHEMBL3856278, “Antitumor Activity of Lankacidin Group Antibiotics Is Due to Microtubule Stabilization via a Paclitaxel-like Mechanism” (J Med Chem, 2016)
pEC50, pIC50, pKd: −log10 of the molar value. Calls of active or inactive are those of the source. The rule behind the calls is not given here.

Assays:
[1] = (§1) Binding affinity to free porcine brain tubulin dimers after 30 mins by fluorescence quenching assay; design: species or system Sus scrofa
How it was run: (§2)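 Free tubulin dimers (porcine brain tubulin, or recombinant human αI-βI) at 2 μM final in 10 mM sodium phosphate, 10 mM MgCl2, 1 mM GTP, 0.5% DMSO, 250 mM sucrose, pH 7.0. Held on ice 10 min, then ligand added at 5–100 μM final. Incubated 30 min at 25 °C, then rotated 1 h at room temperature. Tryptophan emission read at 310–400 nm with 295 nm excitation. Kd derived by Stern–Volmer fit.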

Sus scrofa [2] = organism: Sus scrofa; experiment: as §1; how it was run: as §2
[3] = molecular target: Tubulin alpha-1A /beta chains (Homo sapiens) (UniProt Q71U36+P07437); experiment: (§3) Binding affinity to human recombinant tubulin alpha 1A/tubulin beta chain after 30 mins by fluorescence quenching assay; assay type: protein-complex assay; how it was run: as §2
Sequence of Tubulin alpha-1A /beta chains (Homo sapiens) (P07437 whole entry, looked up): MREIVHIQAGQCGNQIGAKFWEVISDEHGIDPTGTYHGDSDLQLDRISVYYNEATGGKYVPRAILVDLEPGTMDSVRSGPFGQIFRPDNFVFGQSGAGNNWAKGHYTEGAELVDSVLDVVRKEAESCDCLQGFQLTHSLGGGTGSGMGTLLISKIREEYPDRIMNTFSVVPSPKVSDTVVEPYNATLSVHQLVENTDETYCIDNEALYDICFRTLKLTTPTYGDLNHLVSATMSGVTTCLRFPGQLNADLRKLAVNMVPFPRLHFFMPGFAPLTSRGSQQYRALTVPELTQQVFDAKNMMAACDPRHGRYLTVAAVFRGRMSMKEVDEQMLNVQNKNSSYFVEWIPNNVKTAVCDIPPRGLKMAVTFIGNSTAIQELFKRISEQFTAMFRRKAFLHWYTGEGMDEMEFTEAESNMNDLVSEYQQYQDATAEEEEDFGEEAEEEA
Sequence of Tubulin alpha-1A /beta chains (Homo sapiens) (Q71U36 whole entry, looked up): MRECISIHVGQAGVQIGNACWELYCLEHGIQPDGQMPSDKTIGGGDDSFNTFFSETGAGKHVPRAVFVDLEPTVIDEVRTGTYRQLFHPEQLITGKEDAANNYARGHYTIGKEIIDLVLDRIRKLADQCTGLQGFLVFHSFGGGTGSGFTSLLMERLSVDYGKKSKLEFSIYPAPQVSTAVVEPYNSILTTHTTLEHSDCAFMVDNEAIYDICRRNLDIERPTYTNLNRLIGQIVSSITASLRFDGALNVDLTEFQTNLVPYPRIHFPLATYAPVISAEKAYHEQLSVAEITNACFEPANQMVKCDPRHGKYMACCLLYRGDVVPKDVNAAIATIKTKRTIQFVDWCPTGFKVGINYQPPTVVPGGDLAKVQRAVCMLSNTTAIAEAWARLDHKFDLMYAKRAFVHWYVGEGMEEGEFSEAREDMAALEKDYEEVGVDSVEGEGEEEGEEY

[4] = molecular target: Tubulin alpha-1A /beta chains (Homo sapiens, UniProt P07437+Q71U36); experiment: as §3; assay type: protein-complex assay; how it was run: as §2
Sequence of Tubulin alpha-1A /beta chains (P07437 whole entry, looked up): as the sequence (P07437 whole entry, looked up) above
Sequence of Tubulin alpha-1A /beta chains (Q71U36 whole entry, looked up): as the sequence (Q71U36 whole entry, looked up) above

Sus scrofa [5] = organism: Sus scrofa; experiment: Inhibition of porcine tubulin polymerization assessed as increase in duration of nucleation phase at 10 uM measured every 94 secs
How it was run: (§4)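 Plate prewarmed to 37 °C; OD340 read at 37 °C every 94 s for 61 cycles with orbital shaking. Runs in triplicate, duplicate for mebendazole; the averaged curve gave phase lengths, Vmax and final polymer mass.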

Sus scrofa [6] = organism: Sus scrofa; experiment: Inhibition of porcine tubulin polymerization assessed as maximum growth rate at 10 uM measured every 94 secs (reference value: 13 milliOD/min); how it was run: as §4
Sus scrofa [7] = organism: Sus scrofa; experiment: Inhibition of porcine tubulin polymerization assessed as decrease in final polymer mass at 10 uM measured every 94 secs; how it was run: as §4
T47D [8] = experiment: Destabilization of microtubule network in human T47D cells at 0.5 uM after 2 hrs by DAPI staining-based immunofluorescence assay; assay type: cell-based
How it was run: (§5)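 T47D cells seeded on coverslips and synchronized. Treated 2 h with drug (colchicine 0.5 μM, paclitaxel 100 nM, lankacidin C 1 mM) against a 1% DMSO control. Stained with anti-tubulin antibody and Alexa Fluor 488 secondary, DNA counterstained with DAPI. Imaged by epifluorescence microscopy with a 63× objective.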

Sus scrofa [9] = organism: Sus scrofa; experiment: Destabilization of rhodamine labeled porcine microtubule assessed as appearance of short strands microtubules at 10 uM after 5 mins by upright fluorescence microscopic analysis
T47D [10] = experiment: Stabilization of microtubule network in human T47D cells at 100 nM after 2 hrs by DAPI staining-based immunofluorescence assay; assay type: cell-based
How it was run: (§6)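 T47D cells in RPMI1640 with 2 mM L-glutamine, 10% FBS, 0.01 mg/mL insulin and 1 mM pyruvate were seeded on coverslips, synchronized, then given drug 2 h (1% DMSO solvent control). Anti-tubulin antibody with Alexa Fluor 488 secondary and 0.1 μg/mL DAPI for DNA; epifluorescence at 63×, interphase networks and mitotic spindles scored.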

T47D [11] = experiment: Stabilization of interphase microtubule network in human T47D cells assessed as disruption of mitotic spindles at 100 nM after 2 hrs by DAPI staining-based immunofluorescence assay; assay type: cell-based; how it was run: as §6
Sus scrofa [12] = organism: Sus scrofa; experiment: Induction of porcine tubulin polymerization assessed as bypass of nucleation phase at 10 uM measured every 94 secs; how it was run: as §4
Sus scrofa [13] = organism: Sus scrofa; experiment: Induction of porcine tubulin polymerization assessed as maximum growth rate at 10 uM measured every 94 secs (reference value: 13 milliOD/min)
How it was run: (§7)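 Assembly followed at 37 °C by OD340 every 94 s for 61 cycles. Averaged curves from three runs were analysed for nucleation, Vmax and final polymer mass.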

Sus scrofa [14] = organism: Sus scrofa; experiment: Induction of porcine tubulin polymerization assessed as increase in final polymer mass at 10 uM measured every 94 secs; how it was run: as §7
Sus scrofa [15] = organism: Sus scrofa; experiment: Stabilization of rhodamine labeled porcine microtubule assessed as appearance of long strands microtubules at 10 uM after 5 mins by upright fluorescence microscopic analysis
How it was run: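 Rhodamine-labeled tubulin mixed 1:4 with unlabeled tubulin to 5 mg/mL in G-PEM (12% glycerol, pH 7.0). Polymerized 20 min at 37 °C, then drug added to 10 μM and incubated 5 min more at 37 °C. Diluted to 1.3 mg/mL and imaged immediately by fluorescence microscopy with a 40× oil objective.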

[16] = Cytotoxicity against human HeLa cells assessed as decrease in cell viability after 48 hrs by CellTiter-Blue assay; assay type: functional, cell-based
How it was run: (§8)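 HeLa cells in DMEM with 10% FBS; T47D cells in RPMI1640 with 10% FBS, insulin and pyruvate. Cells seeded at 2000 per well 24 h before treatment. Triplicate wells given increasing drug concentrations in DMSO for 48, 72 or 96 h. Viability read by CellTiter-Blue fluorescence (560ex/590em) after 2–4 h with reagent. Run twice; mean and SEM reported.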

[17] = Cytotoxicity against human HeLa cells assessed as decrease in cell viability after 72 hrs by CellTiter-Blue assay; assay type: functional, cell-based; how it was run: as §8
[18] = Cytotoxicity against human HeLa cells assessed as decrease in cell viability after 96 hrs by CellTiter-Blue assay; assay type: functional, cell-based; how it was run: as §8
[19] = Cytotoxicity against human T47D cells assessed as decrease in cell viability after 48 hrs by CellTiter-Blue assay; assay type: functional, cell-based; how it was run: as §8
[20] = Cytotoxicity against human T47D cells assessed as decrease in cell viability after 96 hrs by CellTiter-Blue assay; assay type: functional, cell-based; how it was run: as §8
T47D [21] = experiment: Stabilization of interphase microtubule network in human T47D cells at 1 mM after 2 hrs by DAPI staining-based immunofluorescence assay; assay type: cell-based; how it was run: as §5
T47D [22] = experiment: Stabilization of interphase microtubule network in human T47D cells assessed as disruption of mitotic spindles at 1 mM after 2 hrs by DAPI staining-based immunofluorescence assay; assay type: cell-based; how it was run: as §5
Sus scrofa [23] = organism: Sus scrofa; experiment: Induction of porcine tubulin polymerization assessed as decrease in duration of nucleation phase at 10 uM measured every 94 secs; how it was run: as §7
Sus scrofa [24] = organism: Sus scrofa; experiment: Induction of porcine tubulin polymerization assessed as bypass of nucleation phase at 100 uM measured every 94 secs; how it was run: as §7
Sus scrofa [25] = organism: Sus scrofa; experiment: Induction of porcine tubulin polymerization assessed as maximum growth rate at 100 uM measured every 94 secs (reference value: 13 milliOD/min); how it was run: as §7
Sus scrofa [26] = organism: Sus scrofa; experiment: Induction of porcine tubulin polymerization assessed as doubling of final polymer mass at 100 uM measured every 94 secs; how it was run: as §7
[27] = Inhibition of flutax-2 binding to porcine microtubule assessed as flutax-2 EC50 at 128 uM after 1 hr by fluorescence assay (reference value: 248 +/- 50 nM); design: species or system Sus scrofa
[28] = Binding affinity to paclitaxel binding site of porcine microtubule after 1 hr by Michaelis-Menten plot analysis; design: species or system Sus scrofa; settings: read-out: Kd(app)

CC(=O)O[C@@H]1/C=C/C(C)=C/C[C@H](O)/C=C/C(C)=C/[C@@H](NC(=O)C(C)O)[C@]2(C)C(=O)O[C@H](C1)[C@@H](C)C2=O (stereo not given in full)
pKd [1]: 2.96
Activity (Sus scrofa [2]): Dose-dependent effect
Activity [3]: Dose-dependent effect
pKd [4]: 3.18

COC(=O)Nc1nc2cc(C(=O)c3ccccc3)ccc2[nH]1
inhibition (Sus scrofa [5]): Active
Vmax (milli optical density/minute) (Sus scrofa [6]): 4
inhibition (Sus scrofa [7]): Active

COc1cc2c(c(OC)c1OC)-c1ccc(OC)c(=O)cc1[C@@H](NC(C)=O)CC2
Activity (T47D [8]): Active
Activity (Sus scrofa [9]): Active

CC(=O)O[C@H]1C(=O)[C@@]2(C)[C@H]([C@H](OC(=O)c3ccccc3)[C@]3(O)C[C@H](OC(=O)[C@H](O)[C@@H](NC(=O)c4ccccc4)c4ccccc4)C(C)=C1C3(C)C)[C@]1(OC(C)=O)CO[C@@H]1C[C@@H]2O
Activity (T47D [10]): Active
Activity (T47D [11]): Active
Activity (Sus scrofa [12]): Active
Vmax (milli optical density/minute) (Sus scrofa [13]): 21
Activity (Sus scrofa [14]): Active
Activity (Sus scrofa [15]): Active

CC(=O)C(=O)N[C@@H]1/C=C(\C)C=C[C@@H](O)C/C=C(C)/C=C/[C@@H](O)C[C@H]2OC(=O)[C@]1(C)C(=O)[C@@H]2C
pIC50 [16]: 2.97
pIC50 [17]: 3.49
pIC50 [18]: 3.65
pIC50 [19]: 3.69
pIC50 [20]: 4.95
Activity (T47D [21]): Active
Activity (T47D [22]): Active
Vmax (milli optical density/minute) (Sus scrofa [13]): 18
Activity (Sus scrofa [14]): Active
Activity (Sus scrofa [23]): Active
Activity (Sus scrofa [24]): Active
Vmax (milli optical density/minute) (Sus scrofa [25]): 35
Activity (Sus scrofa [26]): Active
Activity (Sus scrofa [15]): Active
pEC50 [27]: 6.04
pKd [28]: 4.30
pKd [1]: 3.26
Activity (Sus scrofa [2]): Dose-dependent effect
Activity [3]: Dose-dependent effect
pKd [4]: 2.97
